Data from ChEMBL document CHEMBL3351594, “Cytotoxic dimeric epipolythiodiketopiperazines from the ascomycetous fungus Preussia typharum” (J Nat Prod, 2014).

Legend:
[1] = system: MDA-MB-435; test: Cytotoxicity against human MDA-MB-435 cells by SRB method; format: functional
How it was run: (§1)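 NCI-60 in vitro drug screening panel. Values are the molar concentrations giving 50% growth inhibition (GI50) and total growth inhibition (TGI).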

[2] = system: SK-MEL-2; test: Cytotoxicity against human SK-MEL-2 cells by SRB method; format: functional; how it was run: as §1
[3] = system: SK-MEL-28; test: Cytotoxicity against human SK-MEL-28 cells by SRB method; format: functional; how it was run: as §1
[4] = system: SK-MEL-5; test: Cytotoxicity against human SK-MEL-5 cells by SRB method; format: functional
How it was run: (§2)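 NCI-60 in vitro screen panel of human tumor lines; GI50 (molar concentration giving 50% growth inhibition) and TGI (total growth inhibition) taken from dose–response data.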

[5] = Cytotoxicity against human OVCAR3 cells by SRB method; format: functional; how it was run: as §1
[6] = Cytotoxicity against human OVCAR5 cells by SRB method; format: functional; how it was run: as §1
[7] = Cytotoxicity against human OVCAR8 cells by SRB method; format: functional; how it was run: as §1
[8] = system: A498; test: Cytotoxicity against human A498 cells by SRB method; format: functional; how it was run: as §1
[9] = system: CAKI-1; test: Cytotoxicity against human Caki1 cells by SRB method; format: functional; how it was run: as §1
[10] = system: TK-10; test: Cytotoxicity against human TK10 cells by SRB method; format: functional; how it was run: as §2
[11] = Cytotoxicity against human UO31 cells by SRB method; format: functional; how it was run: as §2
[12] = system: MCF7; test: Cytotoxicity against human MCF7 cells by SRB method; format: functional; how it was run: as §1
[13] = Cytotoxicity against human Hs578T cells by SRB method; format: functional; conditions: Hs-578T; how it was run: as §1
[14] = system: T47D; test: Cytotoxicity against human T47D cells by SRB method; format: functional; how it was run: as §2
[15] = Cytotoxicity against human P-gp expressing SKOV3-M6/6 cells by SRB assay; format: functional
How it was run: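 SRB assay in SK-OV-3/MDR-1-6/6 cells, a single-cell clone of SKOV-3/MDR1 (P-gp). Percent cell growth follows Boyd et al. GI50 was derived from dose–response curves of percent growth. Results are mean ± SE of n = 3 or 4 independent experiments. Relative resistance is calculated against parental SK-OV-3.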

[16] = system: UACC-62; test: Cytotoxicity against human UACC62 cells assessed as reduction of colony formation incubated for 4 hrs followed by compound washout measured after 14 days relative to vehicle-treated control; format: functional, cell-based
How it was run: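 Clonogenic test: 600 UACC-62 cells (RPMI1640, 10% FBS, gentamicin) adhered, exposed 4 h to vehicle (DMSO) or compound, washed with DPBS, fresh medium, grown 14 days; fixed, 0.5% crystal violet in 10% methanol, colonies counted; duplicate/triplicate, n = 2–4 experiments; one-way ANOVA with Dunnett's vs vehicle.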

[17] = system: HeLa; test: Cytotoxicity against human HeLa cells assessed as reduction of colony formation incubated for 4 hrs followed by compound washout measured after 14 days relative to vehicle-treated control; format: functional, cell-based
How it was run: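 HeLa cells (300) were plated in dishes and treated with vehicle (DMSO) or compound for 4 h. They were then washed with DPBS and given fresh medium. After 14 days, colonies were fixed, stained with 0.5% crystal violet in 10% methanol and counted. Analysis was one-way ANOVA with Dunnett's post hoc test against vehicle.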

[18] = system: HeLa; test: Cytotoxicity against human HeLa cells; format: functional
[19] = system: Mus musculus; test: Toxicity in athymic nude mouse xenografted with human UACC62 cells assessed as rapid and persistent weight loss at 2 mg/kg, ip; format: organism-based, UACC-62; design: dose 2 mg/kg, route intraperitoneal; conditions: in vivo
[20] = Cytotoxicity against human MIAPaCa2 cells after 24 hrs by MTT assay; format: functional, cell-based; conditions: MIA PaCa-2, 24 h
[21] = system: SK-OV-3; test: Resistance ratio of GI50 for human P-gp expressing SKOV3-M6/6 cells to GI50 for human SKOV3 cells; format: functional
How it was run: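 SRB assay in SK-OV-3 and its P-gp/MDR1 single-cell clone SK-OV-3/MDR-1-6/6; GI50 from percent growth dose–response curves, n = 3 or 4 independent experiments; relative resistance taken as ratio of GI50 in the MDR line to parental.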

[22] = system: CCRF-CEM; test: Cytotoxicity against human CCRF-CEM cells by SRB method; format: functional; how it was run: as §1
[23] = system: SR; test: Cytotoxicity against human SR cells by SRB method; format: functional; how it was run: as §2
[24] = system: A549; test: Cytotoxicity against human A549 cells by SRB method; format: functional; how it was run: as §1
[25] = Cytotoxicity against human EKVX cells by SRB method; format: functional; how it was run: as §1
[26] = system: HOP-62; test: Cytotoxicity against human HOP62 cells by SRB method; format: functional; how it was run: as §1
[27] = system: NCI-H322M; test: Cytotoxicity against human NCI-H322M cells by SRB method; format: functional; how it was run: as §1
[28] = Cytotoxicity against human HCT116 cells by SRB method; format: functional; how it was run: as §1
[29] = Cytotoxicity against human HCT15 cells by SRB method; format: functional; how it was run: as §1
[30] = system: SF-268; test: Cytotoxicity against human SF268 cells by SRB method; format: functional; how it was run: as §1
[31] = system: SF-295; test: Cytotoxicity against human SF295 cells by SRB method; format: functional; how it was run: as §1
[32] = system: SNB-75; test: Cytotoxicity against human SNB75 cells by SRB method; format: functional; how it was run: as §2
[33] = system: U-251; test: Cytotoxicity against human U251 cells by SRB method; format: functional; how it was run: as §2
[34] = system: LOX IMVI; test: Cytotoxicity against human LOXIMVI cells by SRB method; format: functional; how it was run: as §1
[35] = read-out: LC50 (the source's name)

SMILES: CC(C)[C@@]12SS[C@]3(C(=O)N1C)[C@@H](O)[C@]1(C45c6ccccc6N[C@H]4N4C(=O)[C@@]6(CO)SS[C@@]4(C(=O)N6C)[C@H]5O)c4ccccc4N[C@@H]1N3C2=O (some centres not stated)
- GI50 [1]: 10.7 nM
- TGI [1]: 28.8 nM
- CC50 [1, 35]: 120 nM
- GI50 [2]: 9.8 nM
- TGI [2]: 20.4 nM
- CC50 [2, 35]: 43.7 nM
- GI50 [3]: 12.6 nM
- TGI [3]: 38 nM
- CC50 [3, 35]: 135 nM
- GI50 [4]: 14.8 nM
- TGI [4]: 57.5 nM
- CC50 [4, 35]: 151 nM
- GI50 ([5]; OVCAR-3): 10.7 nM
- TGI ([5]; OVCAR-3): 26.3 nM
- CC50 ([5]; OVCAR-3, read-out: LC50 (the source's name)): 85.1 nM
- GI50 ([6]; OVCAR-5): 52.5 nM
- TGI ([6]; OVCAR-5): 138 nM
- CC50 ([6]; OVCAR-5, read-out: LC50 (the source's name)): 363 nM
- GI50 ([7]; OVCAR-8): 9.5 nM
- TGI ([7]; OVCAR-8): 19.1 nM
- CC50 ([7]; OVCAR-8, read-out: LC50 (the source's name)): 38 nM
- GI50 [8]: 9.8 nM
- TGI [8]: 28.2 nM
- CC50 [8, 35]: 105 nM
- GI50 [9]: 8.7 nM
- TGI [9]: 22.4 nM
- CC50 [9, 35]: 85.1 nM
- GI50 [10]: 11.7 nM
- TGI [10]: 24.5 nM
- CC50 [10, 35]: 57.5 nM
- GI50 ([11]; UO-31): 9.8 nM
- TGI ([11]; UO-31): 26.3 nM
- CC50 ([11]; UO-31, read-out: LC50 (the source's name)): 100 nM
- GI50 [12]: 10 nM
- TGI [12]: 55 nM
- CC50 [12, 35]: 166 nM
- GI50 [13]: 26.3 nM
- TGI [13]: 447 nM
- GI50 [14]: 9.1 nM
- TGI [14]: 26.3 nM
- CC50 [14, 35]: 102 nM
- GI50 [15]: 33 nM
- Activity [16]: Dose-dependent effect
- Activity [17]: Dose-dependent effect
- GI50 [18]: 20 nM
- Activity [19]: Toxic
- IC50 [20]: 6.6 nM
- Ratio [21]: 1.7
- GI50 [22]: 9.3 nM
- TGI [22]: 38 nM
- CC50 [22, 35]: > 50000 nM
- GI50 [23]: 11.2 nM
- TGI [23]: 31.6 nM
- CC50 [23, 35]: > 50000 nM
- GI50 [24]: 26.3 nM
- TGI [24]: 93.3 nM
- CC50 [24, 35]: 263 nM
- GI50 [25]: 28.2 nM
- TGI [25]: 257 nM
- CC50 [25, 35]: 2040 nM
- GI50 [26]: 11.7 nM
- TGI [26]: 30.9 nM
- CC50 [26, 35]: 110 nM
- GI50 [27]: 20 nM
- TGI [27]: 102 nM
- CC50 [27, 35]: 490 nM
- GI50 ([28]; HCT-116): 12.3 nM
- TGI ([28]; HCT-116): 51.3 nM
- CC50 ([28]; HCT-116, read-out: LC50 (the source's name)): 162 nM
- GI50 ([29]; HCT-15): 17 nM
- TGI ([29]; HCT-15): 89.1 nM
- CC50 ([29]; HCT-15, read-out: LC50 (the source's name)): 479 nM
- GI50 [30]: 22.4 nM
- TGI [30]: 107 nM
- CC50 [30, 35]: 417 nM
- GI50 [31]: 57.5 nM
- TGI [31]: 155 nM
- CC50 [31, 35]: 417 nM
- GI50 [32]: 13.5 nM
- TGI [32]: 50.1 nM
- CC50 [32, 35]: 158 nM
- GI50 [33]: 17.8 nM
- TGI [33]: 61.7 nM
- CC50 [33, 35]: 178 nM
- GI50 [34]: 8.3 nM
- TGI [34]: 21.4 nM
- CC50 [34, 35]: 46.8 nM
